Assay outcomes deposited in PubChem BioAssay by The Scripps Research Institute Molecular Screening Center.
TAAR1 antag – antagonists of human TAAR1. CHO RD-HGA16 TAAR1, Fluo-8 calcium fluorescence, antagonist. inhibition, % at 3 µM. hit rate 1.5% among 360,000;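 active means inhibition above a per-plate cutoff, the mean inhibition of test compounds on that plate plus 3 SD, cut at about 49% in these data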;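 further: 0% = DMSO plus EC80 beta-PEA response and 100% = DMSO alone without agonist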
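Test system: RD-HGA16 CHO cells with stable hTAAR1 and Gα16 / Probe or stimulus: EC80 β-phenethylamine stimulus / Times: seeding 17-24 h prior, 75-min 37 °C, 30-min RT dye loading / Detection: Fluo-8 calcium-sensitive fluorescence / Read-out basis: % inhibition scaled between DMSO and EC80 PEA controls / Repeats: singlicate, one well per test compound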
TAAR1 ag – human TAAR1 agonism | CHO RD-HGA16 TAAR1, Fluo-8 calcium fluorescence; vehicle wells 0%, saturating PEA agonist 100% | activation, % at 3 µM | hit rate 0.99% among 360,000;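 active means activation above the mean activation of all test compounds in the run plus 3 SD, cut at about 38% in these data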
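System: CHO-derived RD-HGA16 cells with stable Gα16 and human TAAR1 / Times: 17-24 h plating, Fluo-8 75 min 37 °C, 30 min RT / Technique: calcium-sensitive Fluo-8 signal, excitation 470-495, emission 515-575 nm / Measure: % activation relative to PEA EC100 response / Benchmarks: DMSO and PEA EC100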
OX1R antag-1 – antagonists of human orexin 1 receptor | CHO/OX1R cells, Fluo-8 calcium fluorescence, orexin A | inhibition, % at 5 µM | hit rate 0.43% among 330,000 | AID 434989;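 active means inhibition above its plate's threshold, mean inhibition of all tested compounds on the plate plus 3 SD, cut at about 37% in these data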;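 further: 0% = orexin A challenge wells and 100% = SB-334867-A antagonist wells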
Target sequence (O43613 whole entry, looked up): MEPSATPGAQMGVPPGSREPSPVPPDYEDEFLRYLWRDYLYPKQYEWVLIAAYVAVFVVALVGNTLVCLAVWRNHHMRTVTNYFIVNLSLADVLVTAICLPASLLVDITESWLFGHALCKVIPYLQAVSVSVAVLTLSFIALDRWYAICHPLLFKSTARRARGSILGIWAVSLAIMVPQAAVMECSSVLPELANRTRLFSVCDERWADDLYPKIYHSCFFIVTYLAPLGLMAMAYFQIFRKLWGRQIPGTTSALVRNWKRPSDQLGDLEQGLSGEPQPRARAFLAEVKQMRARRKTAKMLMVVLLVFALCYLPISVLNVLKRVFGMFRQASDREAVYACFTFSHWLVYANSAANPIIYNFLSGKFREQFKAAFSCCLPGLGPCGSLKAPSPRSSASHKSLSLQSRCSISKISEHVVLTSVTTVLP
OX1R antag-2 – antagonists of human orexin 1 receptor (OX1R) | O43613 | hit rate 1.8% among 330,000 | OX1R-expressing cells, FRET antagonist read-out | inhibition, % at 6.6 µM; in the data active means inhibition mostly above about 38%, no sharp cut-off; inactive means mostly below about 40%;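 further: 0% = agonist challenge alone and 100% = reference antagonist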
CHO parental Ca – counter-screen for OX1R antagonists: effect in parental CHO cells; parental CHO-K1, ATP-induced calcium, Fluo-8 fluorescence; inhibition, % at 5.6 µM; hit rate 0.63% among 330,000; AID 463079;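 active means inhibition above that plate's mean sample inhibition plus 3 SD, cut at about 26% in these data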;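 further: 0% = ATP-challenged DMSO wells and 100% = DMSO wells without ATP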
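Measured by: calcium-sensitive Fluo-8 fluorescence / Test system: CHO parental line / Controls: ATP-challenged DMSO wells low, unchallenged DMSO wells high / Measure: % inhibition / Compound: single nominal dose of 5.6 µM per compound / Replicates: single well per compound, no replicates / Reagent: ATP as calcium-mobilizing challenge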
Starred values were filed as active, the others as inactive; / = no result given. Sampled rows, rich in hits. Any-hit rate of the full collection: about 3.9%.

SMILES	TAAR1 antag	TAAR1 ag	OX1R antag-1	OX1R antag-2	CHO parental Ca
CC1=C(C(=O)N(C(C)C)C(C)C)CC(CC(=O)NCCc2ccccn2)C(=O)N1Cc1ccc(F)cc1 (stereo not given)	-36	38*	/	/	/
CSc1nnc(C)c(/C=C/Nc2ccc(F)cc2)n1	32	68*	-18	23	-2
O=C(COC(=O)c1ccc([N+](=O)[O-])s1)Nc1ccccc1	11	2	6	72*	-2
CCOC(=O)c1c(C2CC2)csc1NC(=O)COC(=O)CCS(=O)(=O)c1ccc(C)cc1	-8	1	-20	3	-26
CO[C@H]1CN(C)C(=O)c2ccc(NS(=O)(=O)c3ccccc3F)cc2OC[C@H](C)NC[C@@H]1C	-12	3	/	/	/
Cc1c(Br)ccc(NC(=O)Cn2nc(-c3cccs3)ccc2=O)c1C	-7	-1	0	55*	-22
O=C(CNC(=O)c1ccccc1)OCc1nnc(-c2ccccc2)o1	16	0	-27	7	13
CCOc1ccccc1OCC(=O)Nc1cccc(S(=O)(=O)N2CCCCCC2)c1	58*	4	-3	20	-3
O=S(=O)(O)c1cc(O)c2c(O)c(N=Nc3cc(Cl)ccc3O)c(S(=O)(=O)O)cc2c1	/	/	-1	42	-9
Cc1noc(C)c1COC(=O)c1cccc(S(=O)(=O)N2CCCCCC2)c1	15	8	13	22	49*
COc1ccc(-c2nc3ccc(Cl)cn3c2NC2CCCCC2)cc1SC1CCCCC1	-25	3	-29	5	-32
O=C(O)c1ccc(NN=Cc2cc(=O)[nH]c(=O)[nH]2)cc1	-7	2	/	/	/
Cc1nc2ccccc2cc1OCc1ccc(Cl)cc1	15	23	0	41*	50*
CN(C)CCCN1C(=O)c2cccc3c([N+](=O)[O-])ccc(c23)C1=O	-3	2	21	68*	18
Cc1cc(CSc2ccccc2)ccc1NC(=O)COc1ccccc1	39	19	-17	31	-15
O=S1(=O)CCOC[C@H](CC2CCCCC2)N1Cc1ccccc1	3	12	-22	27	-20
COc1c(C)cc(C(O)c2ncc(-c3ccc(C(F)(F)F)cc3)[nH]2)cc1C (stereo not given)	-20	1	/	/	/
Cn1c2ccccc2c(=O)c2cc(C#Cc3ccc(N)cc3)ccc21	49*	13	-31	58*	-17
CN(Cc1ccc(OC(F)F)cc1)C(=O)c1cccc(S(=O)(=O)N2CCN(Cc3ccccc3)CC2)c1	49*	5	/	/	/
COc1ccc(-n2c(O)c(/C=N/NS(=O)(=O)c3cc(C)ccc3C)c3ccccc3c2=O)cc1OC	50*	42*	10	25	2
O=C(COc1ccccc1)Nc1cccc2c1CCCC2	10	9	-26	31	-2
Cc1cc(Br)ccc1NC(=O)CN(C)C(=O)C1CCN(c2ncnc3sc(C)c(C)c23)CC1	57*	12	/	/	/
C=C1/C=C(\C)[C@](C)(O)C[C@H](O)CC(=O)[C@H](O)[C@@H](O)[C@H](C)C[C@H](C)OC(=O)/C(C)=C/CC/C=C/[C@@H]2O[C@H]2C[C@H](C)C1	/	/	-12	10	-21
CSc1nc(C)cc(OCCNS(=O)(=O)c2ccc(C)cc2)n1	3	8	13	39*	-20
CC(NCCCSc1ccccc1)C(O)c1ccc(O)cc1 (stereo not given)	-3	3	/	/	/
SMILES	TAAR1 antag	TAAR1 ag	OX1R antag-1	OX1R antag-2	CHO parental Ca
CCCCCCC(=O)NNC(=O)c1c(O)c2ccccc2n(CC)c1=O	0	21	-37	22	-26
O=C(NCc1cccnc1)C1c2ccccc2C(=O)N1Cc1ccco1 (stereo not given)	/	/	-11	16	-1
COc1ccccc1/C=N/NC(=O)c1nnn(-c2nonc2N)c1CN(C)c1ccccc1	37	-2	30	37	-13
O=[N+]([O-])c1ccc(C=Nc2ccccc2)cc1	7	1	/	/	/
Cc1ccc(NC(=O)CSc2ccc(C(N)=O)cc2[N+](=O)[O-])cc1C	2	1	-29	11	33*
O=C(NCCC1=CCCCC1)c1[nH]c(C(F)(F)F)nc1-c1ccccc1	12	7	/	/	/
Cc1cc(Nc2cc(Cl)cc(Cl)c2)cc(=O)n1-c1cc(Cl)cc(Cl)c1	-13	1	/	/	/
